MC4R barr agon: activates human MC4R beta-arrestin recruitment; P32245; AID 540308; hit rate 0.98% among 360,000; U2OS MC4R beta-arrestin complementation, luminescence; percent of melanotan II response, DMSO zero; activation, % at 8.9 µM;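 active = activation above a per-plate cutoff, the mean activation of sample wells on that plate plus 3 SD, cut at about 8% in these data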
Target sequence (P32245 whole entry, looked up): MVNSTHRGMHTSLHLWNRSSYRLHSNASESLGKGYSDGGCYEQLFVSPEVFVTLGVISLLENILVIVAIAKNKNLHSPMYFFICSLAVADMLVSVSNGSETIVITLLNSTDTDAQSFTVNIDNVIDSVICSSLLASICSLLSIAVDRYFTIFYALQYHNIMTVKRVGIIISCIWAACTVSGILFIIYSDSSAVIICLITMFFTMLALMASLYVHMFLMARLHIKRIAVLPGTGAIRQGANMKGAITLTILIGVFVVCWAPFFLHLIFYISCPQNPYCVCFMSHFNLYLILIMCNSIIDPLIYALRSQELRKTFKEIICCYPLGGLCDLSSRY
MC4R antag cAMP: human MC4R antagonism in cAMP assay; P32245; MC4R-expressing cells, MTII-stimulated cAMP, LANCE TR-FRET; inhibition, % at 6.5 µM; hit rate 0.48% among 360,000;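 active = inhibition above its plate's cutoff, the mean of tested wells on that plate plus 3 SD, cut at about 29% in these data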
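Test system: U2OS cells stably expressing human melanocortin 4 receptor (MC4R); also added: Melanotan II challenge; compound: 6.5 µM single dose; timing: 30-min compound preincubation, 1-h Melanotan II challenge, 1-h detection, room temperature; signal: Eu-cAMP/anti-cAMP TR-FRET, emission 671 nm; repeats: one well per compound, no replicates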
UPR XBP1 act: activators of adaptive arm of unfolded protein response (XBP1). activation, % at 20 µM. hit rate 0.33% among 330,000. CHO-XBP1 luciferase reporter, IRE1-XBP1 UPR activation, luminescence; percent of tunicamycin response, DMSO as zero;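 active = versus positive control, 20 µM dose yields 30% or more activation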
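Material: CHO-XBP1 cells stably carrying IRE1-XBP1-driven luciferase reporter / Amount: 1000 cells per well / Compound: 20 µM, 1% DMSO / Times: 6 h treatment, 37 °C / Detection: luciferase luminescence / Measure: % activation of reporter signal versus tunicamycin and DMSO controls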
UPR CHOP act: apoptotic UPR (CHOP) activation; hit rate 0.34% among 330,000; activation, % at 10 µM; CHO-CHOP luciferase reporter, luminescence; percent of tunicamycin response over DMSO baseline;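 active = at 10 µM dose, activation of 40% or more, normalized to positive control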
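Dosing – one dose, 10 µM in 0.5% DMSO · System – CHO-CHOP cells, stable luciferase reporter of PERK-eIF2a-CHOP signalling · Input – 500 cells/well · Control set – tunicamycin 10 µg/mL final as positive, DMSO-only wells as negative · Timing – 6 h compound treatment, 37 °C · Measure – % activation vs tunicamycin · Technique – luminescence read with Steady-Glo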
A1 inh: inhibitors of the anti-apoptotic protein A1, read as caspase activation; MEF A1-2A-BIM cells, Caspase-Glo 3/7 luminescence, 3 h; percent of clofoctol response, vehicle zero; caspase activation, % (no concentration beside the values); hit rate 0.066% among 330,000; AID 2462;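 active = over half of replicate activation scores above 10%, or exactly half above 10 with the replicate mean above 10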
CHOP UPR conf: confirmation of apoptotic unfolded protein response (CHOP) activators; shares compounds with UPR CHOP act; CHO-CHOP cells, CHOP-luciferase reporter luminescence; percent of tunicamycin response, DMSO as zero; activation, % at 10 µM; hit rate 64% among 1,000; in the data active = activation above about 33%
UPR XBP1 confirm: confirmation of adaptive unfolded protein response (XBP1) activators | shares compounds with UPR XBP1 act | CHO-XBP1 IRE1-XBP1 luciferase reporter, luminescence | activation, % at 20 µM | hit rate 63% among 1,000 | AID 485299;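 active = reporter signal at least 30% of the positive control's activation in two or more of four replicate wells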
A number is an active result; – = inactive; · = no result shown. Compounds with a hit are over-represented: about 2% of the library has one in this group of screens.

SMILES | MC4R barr agon | MC4R antag cAMP | UPR XBP1 act | UPR CHOP act | A1 inh | CHOP UPR conf | others
CN(C)c1ccc(C(=O)c2ccc(N(C)C)cc2)cc1 | – | – | – | – | – | ·
O=C(COc1ccc(Br)cc1)N1CCN(Cc2c[nH]c3ccccc23)CC1 | – | – | – | – | – | ·
O=C(NCC1=C(c2cccc3ccccc23)C[C@@H]2CC[C@H]1N2Cc1ccco1)c1ccc([N+](=O)[O-])cc1 | – | – | · | · | · | ·
O=C1NC(=O)N(Cc2ccccc2)C(=O)/C1=C\C=C\c1ccco1 | – | – | – | 161 | – | 186
Cc1cccc(N2C(=O)NC(=O)/C(=C/c3ccc([N+](=O)[O-])o3)C2=O)c1 | · | · | · | · | – | ·
COc1cc(CN2CCN(c3cc(C)ccc3C)CC2)ccc1O | – | – | – | 393 | – | 152
Cc1ccc(N2C(=O)NC(=O)/C(=C\C=C\c3ccco3)C2=O)cc1 | – | – | – | – | – | ·
Cc1cccc(N2C(=O)NC(=O)/C(=C\c3cccn3-c3ccc(Cl)cc3)C2=O)c1 | – | – | – | 419 | – | –
COc1ccc2c(c1)C1(C(=O)O)CC=CCC1(C(=O)O)C2 (stereo not given) | – | – | · | · | · | ·
COc1ccc(OC(=O)N(C)C[C@H]2OCc3cnnn3CCCC(=O)N([C@H](C)CO)C[C@H]2C)cc1 | – | – | · | · | · | ·
O=C(COc1ccc2ccccc2c1)N1CCN(Cc2c[nH]c3ccccc23)CC1 | – | – | – | 76 | – | 43
CC1CCC/C=C/C2CC(O)CC2C(O)/C=C/C(=O)O1 (stereo not given) | – | – | – | 123 | – | 103
O=C1NC(=O)N(c2ccccc2)C(=O)/C1=C/C=C/c1ccco1 | – | – | – | 62 | – | 256
C=CCN1C(=O)/C(=C/c2ccc3c(c2)CCCN3CCC)C(=O)NC1=S | – | – | – | 95 | – | 164
CN1CSC(=S)N(C)C1 | – | – | – | 40 | – | –
CC12C=CC(=O)C=C1CCC1C2C(O)CC2(C)C1CCC2(C)O (stereo not given) | – | – | · | · | · | ·
C#C[C@]1(O)CC[C@H]2[C@@H]3[C@H](O)C[C@H]4C[C@@H](O)CC[C@]4(C)[C@H]3CC[C@@]21C | – | – | · | · | · | ·
C/C(=C\c1ccc(N(C)C)cc1)[N+](=O)[O-] | – | – | – | 224 | – | 150
CN1C(=O)NC(=O)/C(=C\C=C\c2ccccc2[N+](=O)[O-])C1=O | · | · | – | 203 | – | 263
CCCN(CC1CC1)CC(O)c1ccccc1 (stereo not given) | – | – | – | – | – | ·
CC(CC(C#N)(c1ccccc1)c1ccccc1)N1CCOCC1 (stereo not given) | – | – | · | · | · | ·
CCCCn1c(=O)c(C(=O)Nc2ncccc2C)c(O)c2ccccc21 | – | – | – | – | – | ·
COc1ccc(N2C(=O)/C(=C/c3ccc(C)o3)C(=O)NC2=S)cc1 | – | – | – | 433 | · | –
Cc1ccc(C[n+]2c(-c3ccc(C)cc3)cc(-c3ccc(C)cc3)cc2-c2ccc(C)cc2)cc1 | 56 | – | 42 | 77 | – | 238 | UPR XBP1 confirm=–
CCOP(=O)(NC(C)C)Oc1ccc(SC)c(C)c1 (stereo not given) | – | – | · | · | · | ·
CCN(CC)c1ccc(C=C2C(=O)NC(=S)NC2=O)cc1 | – | – | – | 222 | – | 135
CN(C)c1ccc(C=C2C(=O)NC(=S)NC2=O)cc1 | – | – | · | · | · | ·
NC1CC2CCCCC2CC1(O)c1ccccc1 (stereo not given) | – | – | · | · | · | ·
C=C(C)C(Cc1c(OC)ccc(C(=O)/C=C/c2ccc(O)cc2)c1O)OO (stereo not given) | – | – | – | 47 | · | –
CCCCCCn1c(=O)c(C(=O)Nc2ncccc2C)c(O)c2ccccc21 | – | – | 36 | 61 | – | –
